In ChEMBL document CHEMBL2057155, “Synthesis of betulinic acid derivatives as entry inhibitors against HIV-1 and bevirimat-resistant HIV-1 variants” (Bioorg Med Chem Lett, 2012):
pEC50: −log10 of the molar value.

Assays:
[1] = test system: Human immunodeficiency virus 1; experiment: Ratio of EC50 for bevirimat-resistant HIV1 NL4-3 harboring QVT motif of Gag SP1 V370A mutant to EC50 for wild type HIV1 NL4-3; type: functional
Outline: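 Multi-cycle viral replication assay in MT4 cells infected with wild-type HIV-1 NL4-3 or the V370A Gag variant. EC50 was determined against each virus, and the fold ratio was taken as mutant EC50 over wild-type EC50.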

Liver microsomes [2] = experiment: Half life in human liver microsomes at 1 uM
[3] = test system: Human immunodeficiency virus 1; experiment: Antiviral activity against HIV1 NL4-3 infected in human TZM-bl cells assessed as reduction in luciferase gene expression by luminescence assay; type: functional, organism-based; conditions: Human immunodeficiency virus 1, NL4-3, TZM-bl
Outline: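 Single-cycle HIV-1 NL4-3 infection of TZM-bl cells; HIV-1 tat-driven luciferase expression after viral entry read as the measure of inhibition. […] control is NL4-3 infection without compound. Values are the mean of two or more independent experiments with standard deviation.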

[4] = Cytotoxicity against human TZM-bl assessed as cell viability at 4 uM after 2 days; type: cell-based; conditions: 48 h
Outline: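 Toxicity to TZM-bl cells was checked within the single-cycle infection assay at 4 μM.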

Liver microsomes [5] = conditions: human, 1 µM
[6] = test system: Human immunodeficiency virus 1; experiment: Antiviral activity against bevirimat-resistant HIV1 NL4-3 harboring QVT motif of Gag SP1 V370A mutant infected in human MT4 cells assessed as reduction of viral p24 level cells […] relative to wild type HIV1 NL4-3 after 4 days by ELISA; type: functional, organism-based; conditions: Human immunodeficiency virus 1, NL4-3, MT4, 96 h
[7] = test system: Human immunodeficiency virus 1; experiment: Antiviral activity against wild type HIV1 NL4-3 infected in human MT4 cells assessed as reduction of viral p24 level cells […] relative to wild type HIV1 NL4-3 after 4 days by ELISA; type: functional, organism-based; conditions: Human immunodeficiency virus 1, NL4-3, MT4, 96 h
[8] = Cytotoxicity against human MT4 assessed as cell viability after 2 days; type: cell-based; conditions: MT4 cells, read-out: TD50

**Q.** Which “Ratio EC50” value [1] does the source give for `C=C(C)[C@@H]1CC[C@]2(C(=O)NCCCCCCCNC(=O)[C@H](CCC(N)=O)NC(=O)OC(C)(C)C)CC[C@]3(C)[C@H](CC[C@@H]4[C@@]5(C)CC[C@H](O)C(C)(C)[C@@H]5CC[C@]43C)[C@@H]12` here?
**A.** Its value is 5.

**Q.** And the t1/2 (Liver microsomes [2])?
**A.** Its t1/2 is 18.93 min.

**Q.** And the pEC50 [3]?
**A.** Its pEC50 is 7.40.

**Q.** And the Activity [4]?
**A.** Its Activity is “Non-toxic”.

**Q.** And the CLH (Liver microsomes [5])?
**A.** Its CLH is 366 µL/min/mg.

**Q.** What about the pEC50 [6] of the same compound?
**A.** Its pEC50 is 7.05.

**Q.** What about the pEC50 [7] of the same compound?
**A.** The pEC50 was 6.44.

**Q.** What about the CC50 at 48 h [8] of the same compound?
**A.** Its CC50 at 48 h is 7.4 µM.

**Q.** With `C=C(C)[C@@H]1CC[C@]2(C(=O)NCCCCCCCCC(=O)N[C@H](C(=O)OC)[C@@H](C)CC)CC[C@]3(C)[C@H](CC[C@@H]4[C@@]5(C)CC[C@H](O)C(C)(C)[C@@H]5CC[C@]43C)[C@@H]12` as the compound, how does the pEC50 [3] read?
**A.** The pEC50 was 6.85.

**Q.** And the Activity [4]?
**A.** Its Activity is “Non-toxic”.

**Q.** With `C=C(C)[C@@H]1CC[C@]2(C(=O)NCCCCCCCCC(=O)N(C)CC#N)CC[C@]3(C)[C@H](CC[C@@H]4[C@@]5(C)CC[C@H](O)C(C)(C)[C@@H]5CC[C@]43C)[C@@H]12` as the compound, how does the pEC50 [3] read?
**A.** Its pEC50 is 6.09.

**Q.** And the Activity [4]?
**A.** Its Activity is “Non-toxic”.

**Q.** With `C=C(C)[C@@H]1CC[C@]2(C(=O)NCCCCCCCCC(=O)N3CCC[C@H]3C(=O)OC)CC[C@]3(C)[C@H](CC[C@@H]4[C@@]5(C)CC[C@H](O)C(C)(C)[C@@H]5CC[C@]43C)[C@@H]12` as the compound, how does the pEC50 [3] read?
**A.** The pEC50 was 6.80.

**Q.** What about the Activity [4] of the same compound?
**A.** Its Activity is “Non-toxic”.

**Q.** With `C=C(C)[C@@H]1CC[C@]2(C(=O)NCCOCCOCC(=O)N[C@@H](C)C(=O)O)CC[C@]3(C)[C@H](CC[C@@H]4[C@@]5(C)CC[C@H](O)C(C)(C)[C@@H]5CC[C@]43C)[C@@H]12` as the compound, how does the pEC50 [3] read?
**A.** Its pEC50 is less than 5.40.

**Q.** And the Activity [4]?
**A.** The Activity was “Non-toxic”.

**Q.** With `C=C(C)[C@@H]1CC[C@]2(C(=O)NCCCCCCCCC(=O)N[C@@H](Cc3ccccc3)C(=O)OC)CC[C@]3(C)[C@H](CC[C@@H]4[C@@]5(C)CC[C@H](O)C(C)(C)[C@@H]5CC[C@]43C)[C@@H]12` as the compound, how does the pEC50 [3] read?
**A.** The pEC50 was 6.14.

**Q.** What about the Activity [4] of the same compound?
**A.** The Activity was “Non-toxic”.

**Q.** With `C=C(C)[C@@H]1CC[C@]2(C(=O)NCCOCCOCC(=O)NCC(=O)O)CC[C@]3(C)[C@H](CC[C@@H]4[C@@]5(C)CC[C@H](O)C(C)(C)[C@@H]5CC[C@]43C)[C@@H]12` as the compound, how does the pEC50 [3] read?
**A.** The pEC50 was less than 5.40.

**Q.** And the Activity [4]?
**A.** The Activity was “Non-toxic”.

**Q.** What does the source list for `CC(C)[C@@H]1CC[C@]2(C(=O)NCCCCCCCCC(=O)N[C@@H](CCC(N)=O)C(=O)O)CC[C@]3(C)[C@H](CC[C@@H]4[C@@]5(C)CC[C@H](O)C(C)(C)[C@@H]5CC[C@]43C)[C@@H]12`?
**A.** Ratio EC50 [1]: 5; t1/2 (Liver microsomes [2]): 24.75 min; pEC50 [3]: 7.40; Activity [4]: Non-toxic; CLH (Liver microsomes [5]): 280 µL/min/mg; pEC50 [6]: 6.62; pEC50 [7]: 6.08; CC50 at 48 h [8]: 18.6 µM

**Q.** With `C=C(C)[C@@H]1CC[C@]2(C(=O)NCCCCC/C=C(/F)C(=O)O)CC[C@]3(C)[C@H](CC[C@@H]4[C@@]5(C)CC[C@H](O)C(C)(C)[C@@H]5CC[C@]43C)[C@@H]12` as the compound, how does the pEC50 [3] read?
**A.** The pEC50 was less than 5.40.

**Q.** What about the Activity [4] of the same compound?
**A.** The Activity was “Non-toxic”.

**Q.** What does the source list for `C=C(C)[C@@H]1CC[C@]2(C(=O)NCCCCCCCCC(=O)N[C@@H](C)C(=O)OC)CC[C@]3(C)[C@H](CC[C@@H]4[C@@]5(C)CC[C@H](O)C(C)(C)[C@@H]5CC[C@]43C)[C@@H]12`?
**A.** pEC50 [3]: 7.15; Activity [4]: Non-toxic

**Q.** With `C=C(C)[C@@H]1CC[C@]2(C(=O)NCCCCCCCNC(=O)[C@H](C)NC(=O)OC(C)(C)C)CC[C@]3(C)[C@H](CC[C@@H]4[C@@]5(C)CC[C@H](O)C(C)(C)[C@@H]5CC[C@]43C)[C@@H]12` as the compound, how does the pEC50 [3] read?
**A.** The pEC50 was 6.96.

**Q.** What about the Activity [4] of the same compound?
**A.** Its Activity is “Non-toxic”.

**Q.** With `C=C(C)[C@@H]1CC[C@]2(C(=O)NCCCCCCCCCNC(=O)[C@H](C)NC(=O)OC(C)(C)C)CC[C@]3(C)[C@H](CC[C@@H]4[C@@]5(C)CC[C@H](O)C(C)(C)[C@@H]5CC[C@]43C)[C@@H]12` as the compound, how does the pEC50 [3] read?
**A.** Its pEC50 is less than 5.40.

**Q.** And the Activity [4]?
**A.** Its Activity is “Non-toxic”.

**Q.** With `C=C(C)[C@@H]1CC[C@]2(C(=O)NCCOCCOCCNC(=O)C(C)C)CC[C@]3(C)[C@H](CC[C@@H]4[C@@]5(C)CC[C@H](O)C(C)(C)[C@@H]5CC[C@]43C)[C@@H]12` as the compound, how does the pEC50 [3] read?
**A.** The pEC50 was less than 5.40.

**Q.** What about the Activity [4] of the same compound?
**A.** Its Activity is “Non-toxic”.

**Q.** With `C=C(C)[C@@H]1CC[C@]2(C(=O)NCCCCCCCCNC(=O)[C@H](CCC(N)=O)NC(=O)OC(C)(C)C)CC[C@]3(C)[C@H](CC[C@@H]4[C@@]5(C)CC[C@H](O)C(C)(C)[C@@H]5CC[C@]43C)[C@@H]12` as the compound, how does the pEC50 [3] read?
**A.** Its pEC50 is 7.22.

**Q.** What about the Activity [4] of the same compound?
**A.** The Activity was “Non-toxic”.

**Q.** With `C=C(C)[C@@H]1CC[C@]2(C(=O)NCCCCCCCCNC(=O)[C@@H](NC(=O)OC(C)(C)C)C(C)C)CC[C@]3(C)[C@H](CC[C@@H]4[C@@]5(C)CC[C@H](O)C(C)(C)[C@@H]5CC[C@]43C)[C@@H]12` as the compound, how does the pEC50 [3] read?
**A.** The pEC50 was 5.61.

**Q.** What about the Activity [4] of the same compound?
**A.** Its Activity is “Non-toxic”.

**Q.** With `C=C(C)[C@@H]1CC[C@]2(C(=O)NCCCCCCCCC(=O)N[C@@H](CCC(N)=O)C(=O)OC(C)(C)C)CC[C@]3(C)[C@H](CC[C@@H]4[C@@]5(C)CC[C@H](O)C(C)(C)[C@@H]5CC[C@]43C)[C@@H]12` as the compound, how does the pEC50 [3] read?
**A.** Its pEC50 is 6.85.

**Q.** What about the Activity [4] of the same compound?
**A.** The Activity was “Non-toxic”.

**Q.** With `C=C(C)[C@@H]1CC[C@]2(C(=O)NCCCCCCCCC(=O)N[C@@H](CC(C)C)C(=O)OC)CC[C@]3(C)[C@H](CC[C@@H]4[C@@]5(C)CC[C@H](O)C(C)(C)[C@@H]5CC[C@]43C)[C@@H]12` as the compound, how does the pEC50 [3] read?
**A.** The pEC50 was 6.80.

**Q.** And the Activity [4]?
**A.** The Activity was “Non-toxic”.

**Q.** With `C=C(C)[C@@H]1CC[C@]2(C(=O)NCCCCCCCCC(=O)N[C@H](C(=O)OC)[C@@H](C)OC(C)(C)C)CC[C@]3(C)[C@H](CC[C@@H]4[C@@]5(C)CC[C@H](O)C(C)(C)[C@@H]5CC[C@]43C)[C@@H]12` as the compound, how does the pEC50 [3] read?
**A.** The pEC50 was 5.46.

**Q.** And the Activity [4]?
**A.** The Activity was “Non-toxic”.

**Q.** With `Cc1cc(/C=C/C#N)cc(C)c1Nc1ccnc(Nc2ccc(C#N)cc2)n1` [RILPIVIRINE] as the compound, how does the CC50 at 48 h [8] read?
**A.** Its CC50 at 48 h is greater than 0.1 µM.

**Q.** Which results are given for `C=C(C)[C@@H]1CC[C@]2(C(=O)NCCCCCCCCNC(=O)C(CCC#N)NC(=O)OC(C)(C)C)CC[C@]3(C)[C@H](CC[C@@H]4[C@@]5(C)CC[C@H](O)C(C)(C)[C@@H]5CC[C@]43C)[C@@H]12` (stereo partly drawn)?
**A.** pEC50 [3]: 7.10; Activity [4]: Non-toxic

**Q.** Which results are given for `C=C(C)[C@@H]1CC[C@]2(C(=O)NCCCCC/C=C(/F)C(=O)NCC(=O)O)CC[C@]3(C)[C@H](CC[C@@H]4[C@@]5(C)CC[C@H](O)C(C)(C)[C@@H]5CC[C@]43C)[C@@H]12`?
**A.** pEC50 [3]: 6.39; Activity [4]: Non-toxic

**Q.** What does the source list for `COC(=O)[C@H](CCC(N)=O)NC(=O)CCCCCCCCNC(=O)[C@]12CC[C@@H](C(C)C)[C@@H]1[C@H]1CC[C@@H]3[C@@]4(C)CC[C@H](O)C(C)(C)[C@@H]4CC[C@@]3(C)[C@]1(C)CC2`?
**A.** Ratio EC50 [1]: 5; t1/2 (Liver microsomes [2]): 31.64 min; pEC50 [3]: 7.30; Activity [4]: Non-toxic; CLH (Liver microsomes [5]): 219 µL/min/mg; pEC50 [6]: 7.70; pEC50 [7]: 6.24; CC50 at 48 h [8]: 4.6 µM

**Q.** With `C=C(C)[C@@H]1CC[C@]2(C(=O)NCCCCCCCCC(=O)NCC#N)CC[C@]3(C)[C@H](CC[C@@H]4[C@@]5(C)CC[C@H](O)C(C)(C)[C@@H]5CC[C@]43C)[C@@H]12` as the compound, how does the pEC50 [3] read?
**A.** The pEC50 was 6.36.

**Q.** What about the Activity [4] of the same compound?
**A.** Its Activity is “Non-toxic”.
